Results from ChEMBL document CHEMBL3120059, “Flavonoids, flavonoid metabolites, and phenolic acids inhibit oxidative stress in the neuronal cell line HT-22 monitored by ECIS and MTT assay: a comparative study” (J Nat Prod, 2014).
The source made the active and inactive calls. The rule behind the calls is not given here.

What was measured:
[1] = system: HT-22; test: Neuroprotective activity in mouse HT22 cells assessed as reduction of t-BOOH-induced oxidative stress at 40 uM preincubated for 3 hrs followed by t-BOOH induction measured after 20 hrs by MTT assay; assay type: functional, cell-based
In short: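 Run in the ECIS wells right after impedance recording ended, 20 h after t-BOOH (3 h, 40 μM compound preincubation; 300 μM t-BOOH). MTT stock (4 mg/mL in PBS) was diluted 1:10 in medium and incubated 1 h. Lysis was with 10% SDS pH 4.1, A560 read next day. Viability is given as % of untreated control, mean ± SD of three independent experiments.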

[2] = system: HT-22; test: Neuroprotective activity in mouse HT22 cells assessed as reduction of t-BOOH-induced oxidative stress at 40 uM preincubated for 3 hrs followed by t-BOOH induction measured for 20 hrs by time-resolved ECIS analysis; assay type: functional, cell-based
In short: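 HT-22 cells on 8-well gold-electrode arrays precoated with glutaraldehyde-crosslinked gelatin, seeded at 6 × 10^5 cells/well and grown 2−3 days to confluence (37 °C, 5% CO2). After 1 h baseline, compound (40 μM final, DMSO <0.1%) was added for 3 h, then 300 μM t-BOOH. Impedance was recorded 20 h, |Z| normalized to the last pre-t-BOOH value; three independent experiments.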

[3] = system: HT-22; test: Cytotoxicity against mouse HT22 cells assessed as cell viability at 40 uM after 24 hrs by MTT assay; assay type: cell-based; conditions: ht-22, 24 h
In short: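 Confluent-layer MTT. Gelatin-precoated 96-well plates were seeded at 5 × 10^4 HT-22 cells/well and grown 24 h to confluence, then exposed 24 h to 40 μM compound (DMSO <0.1%). MTT stock (4 mg/mL) was diluted 1:10 and incubated 1 h. Lysis was with 10% SDS pH 4.1, A560 read next day. Results are % of untreated control, ≥3 independent experiments.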

[4] = system: HT-22; test: Neuroprotective activity in mouse HT22 cells assessed as reduction of glutamate-induced oxidative stress by ECIS analysis; assay type: functional, cell-based
[5] = system: HT-22; test: Neuroprotective activity in mouse HT22 cells assessed as reduction of glutamate-induced oxidative stress after 24 hrs by MTT assay; assay type: functional, cell-based
In short: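 Unconfluent HT-22 cells seeded at 5 × 10^3/well, cultured 24 h, then incubated 24 h with compound plus 5 mM glutamate. MTT stock (4 mg/mL) was diluted 1:10 and incubated 3 h. Lysis was with 10% SDS pH 4.1, A560 read next day. Viability is % of untreated control; three independent experiments, each in quadruplicate.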

[6] = system: HT-22; test: Neuroprotective activity in mouse HT22 cells assessed as t-BOOH-induced toxicity at 40 uM preincubated for 3 hrs followed by t-BOOH induction measured after 9 hrs by MTT assay; assay type: functional, cell-based
In short: (§1)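 Confluent HT-22 cells under the ECIS conditions: 3 h preincubation with 40 μM compound, then 300 μM t-BOOH. MTT reaction was started 4.5 h or 9 h after t-BOOH addition. Viability is expressed relative to untreated control.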

[7] = system: HT-22; test: Neuroprotective activity in mouse HT22 cells assessed as t-BOOH-induced toxicity at 40 uM preincubated for 3 hrs followed by t-BOOH induction measured after 4.5 hrs by MTT assay; assay type: functional; in short: as §1
[8] = system: HT-22; test: Neuroprotective activity in mouse HT22 cells assessed as reduction of t-BOOH-induced oxidative stress preincubated for 3 hrs followed by t-BOOH induction measured for 20 hrs by time-resolved ECIS analysis; assay type: functional, cell-based
In short: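 HT-22 cells grown to confluence (2–3 days) on gelatin/glutaraldehyde-precoated gold electrode arrays, 37 °C, 5% CO2; 1 h baseline equilibration, then compounds (DMSO <0.1%, 40 μM final; positive control 10–50 μM) preincubated 3 h before 300 μM t-BOOH. Impedance magnitude |Z| recorded 20 h further, normalized to last value before t-BOOH; three independent experiments, mean ± SD.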

[9] = system: HT-22; test: Cytotoxicity against mouse HT22 cells assessed as cell viability after 24 hrs by MTT assay; assay type: cell-based; conditions: ht-22, 24 h

Row | Compound | Activity [1] | Activity [2] | Activity [3] | Activity [6] | other results
1 | COC(=O)/C=C/c1ccc(O)c(OC)c1 | inactive | inactive | Non-toxic | – | –
2 | O=C(O)[C@H]1O[C@@H](Oc2c(-c3ccc(O)c(O)c3)oc3cc(O)cc(O)c3c2=O)[C@H](O)[C@@H](O)[C@@H]1O | – | – | – | – | Activity [4]: inactive; Activity [5]: inactive
3 | COC(=O)[C@H]1O[C@@H](Oc2c(-c3ccc(O)c(O)c3)oc3cc(O)cc(O)c3c2=O)[C@H](O)[C@@H](O)[C@@H]1O | – | – | – | – | Activity [4]: inactive; Activity [5]: inactive
4 | COc1cc(-c2oc3cc(O)cc(O)c3c(=O)c2O)ccc1O | inactive | inactive | – | – | –
5 | COC(=O)/C=C/c1ccc(O)c(O)c1 [METHYLCAFFEATE] | Active | Active | Non-toxic | Active | –
6 | COc1cc(/C=C/C(=O)O)ccc1O [FERULATE] | inactive | inactive | Non-toxic | – | –
7 | O=C(O)Cc1ccc(O)c(O)c1 [3,4-DIHYDROXYPHENYLACETIC ACID] | – | – | Non-toxic | – | –
8 | O=c1c(O)c(-c2ccc(O)c(O)c2)oc2cc(O)cc(O)c12 [QUERCETIN] | Active | – | – | Active | Activity [7]: 70%; Activity [8]: Dose-dependent effect
9 | Oc1cc(O)c2c(c1)O[C@H](c1ccc(O)c(O)c1)[C@H](O)[C@H]2c1c(O)cc(O)c2c1O[C@H](c1ccc(O)c(O)c1)[C@@H](O)C2 | inactive | inactive | – | – | –
10 | O=C(O)/C=C/c1ccc(O)c(O)c1 [CAFFEIC ACID] | inactive | inactive | Non-toxic | – | –
11 | Cc1ccc(O)c(O)c1 | Active | Active | Non-toxic | Active | Activity [7]: 70%
12 | Oc1ccccc1O [CATECHOL] | Active | Active | Toxic | Active | –
13 | O=c1cc(-c2ccc(O)c(O)c2)oc2cc(O)cc(O)c12 | Active | – | – | Active | –
14 | O=C1C[C@@H](c2ccc(O)c(O)c2)Oc2cc(O)cc(O)c21 [ERIODICTYOL] | Active | – | – | Active | Activity [4]: Active; Activity [9]: Dose-dependent effect; Activity [5]: Dose-dependent effect
15 | Oc1cc(O)c2c(c1)OC(c1ccc(O)c(O)c1)C(O)C2 (stereo not drawn) | inactive | inactive | – | – | –
16 | O=c1cc(-c2ccc(O)cc2)oc2cc(O)cc(O)c12 | inactive | inactive | – | – | –
17 | O=C(O)Cc1cccc(O)c1 [3-Hydroxyphenylacetate] | – | – | Non-toxic | – | –
18 | O=C1C[C@@H](c2ccc(O)cc2)Oc2cc(O)cc(O)c21 | inactive | inactive | – | – | –
19 | COC(=O)Cc1ccc(O)c(O)c1 | Active | Active | Non-toxic | Active | Activity [7]: 70%
20 | O=c1c(O)c(-c2ccc(O)cc2)oc2cc(O)cc(O)c12 [KAEMPFEROL] | inactive | inactive | – | – | Activity [9]: Dose-dependent effect; Activity [5]: Dose-dependent effect
